MsrA inh – bovine MsrA inhibition; purified bovine MsrA, absorbance read-out; inhibition, % at 15.5 µM; actives 0.75% (n = 360,000)
TbMetRS inhib – blocks T. brucei methionyl-tRNA synthetase activity | purified T. brucei MetRS, ATP depletion, Kinase-Glo luminescence | AID 624268 | actives 0.4% (n = 360,000) | inhibition, % at 11.9 µM;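 active = inhibition above a per-plate cutoff of the control wells' mean inhibition plus 3 SD, cut at about 5.5% in these data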
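Assay system: T. brucei methionyl-tRNA synthetase, purified | Medium: HEPES buffer with MgCl2, KCl, DTT, spermine, BSA, pyrophosphatase | Compound: 11.9 µM single point | Incubation: 15 min enzyme-compound preincubation, 2 h reaction, 10 min detection, 25 °C | Measured by: Kinase-Glo luciferase luminescence reporting remaining unconsumed ATP | Measure: % inhibition normalized to control-well medians | Replication: Singlicate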
proCasp7 act – counter-screen: procaspase-7 (human) activation; AID 463210; P55210; actives 0.093% (n = 330,000); activation, % at 8.5 µM; recombinant procaspase-7, Ac-DEVD-pNA absorbance 405 nm; D23A/D198A/D206A triple mutant, cannot self-cleave; scale: DMSO 0, 5 µM enzyme 100;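 active = percent activation above the screen-wide mean plus 3 SD, cut at about 25% in these data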
Target sequence (P55210 whole entry D23A/D198A/D206A): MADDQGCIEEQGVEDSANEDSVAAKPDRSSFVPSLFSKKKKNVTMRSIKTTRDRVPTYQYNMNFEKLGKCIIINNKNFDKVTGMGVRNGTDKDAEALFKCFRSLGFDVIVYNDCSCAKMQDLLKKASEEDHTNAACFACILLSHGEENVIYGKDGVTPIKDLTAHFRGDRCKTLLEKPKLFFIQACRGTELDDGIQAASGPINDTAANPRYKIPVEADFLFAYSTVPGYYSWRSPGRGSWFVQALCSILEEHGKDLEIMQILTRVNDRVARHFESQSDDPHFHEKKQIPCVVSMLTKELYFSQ
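Test system: Procaspase-7 triple mutant (PC-7 D3A). Also added: Ac-DEVD-pNA substrate, 400 µM as added. Schedule: 1 h enzyme–compound preincubation and 2 h substrate reaction, both 25 °C. Signal: p-Nitroaniline absorbance at 405 nm, read at 0 and 120 min. Control set: low DMSO alone, high DMSO plus 5 µM PC-7.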
proCasp3 act – activates human procaspase-3; P42574; AID 463141; recombinant procaspase-3 D3A, Ac-DEVD-pNA absorbance 405 nm; actives 0.11% (n = 330,000); activation, % at 8.5 µM;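 active = activation above the mean of all tested compounds plus 3 SD, cut at about 21% in these data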
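System: Procaspase-3 D3A mutant. Medium: Zinc-free 300 mM NaCl, 50 mM HEPES, 0.01% Triton X-100. Schedule: 1 h preincubation plus 2 h reaction at 25 °C. Measured by: 405 nm absorbance of p-nitroaniline, reads at 0 and 120 min. Read-out: percent activation relative to control range.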
MsrA act – activates bovine MsrA enzyme | purified bovine MsrA, absorbance read-out | activation, % at 10.6 µM | actives 0.3% (n = 360,000) | AID 602163; in the data active = activation above about 7.5%
MsrA conf – bovine MsrA inhibition, confirmed; AID 651822; shares compounds with MsrA inh; purified bovine MsrA, absorbance read-out; actives 41% (n = 2,300); inhibition, % at 15.5 µM;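 also: coupled to thioredoxin reductase with NADPH and selenocystamine and DMSO as substrate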
Hits are given with their value; 0 = inactive; - = not tested or not shown. Most compounds without a hit are left out; they make up all but 1.5% or so of the library. Rule as the data show it, unless noted: active = inhibition above about 4.5%; inactive = the rest.

SMILES	MsrA inh	TbMetRS inhib	proCasp7 act	proCasp3 act	MsrA act	MsrA conf
NC(N)=NN=Cc1ccnc2ccccc12	0	0	-	-	0	-
NC(=O)N\N=C/C=C/C=C/c1ccc(F)cc1	5.2	0	0	0	0	0
CC(C)(C)n1ncc2c(=O)n(CC(=O)NCc3ccccc3)cnc21	0	0	0	0	0	-
O=C(Nc1ccccc1)OCCc1ccccc1	-	0	-	-	0	-
O=C(CN1CCCCC1)Nc1nc(-c2ccccc2)cs1	0	0	0	0	0	-
Cc1cc(C)nc(Nc2ncc(O)n2-c2ccc(Br)cc2)n1	8.1	0	0	0	0	0
c1ccc2c(c1)nc(-c1ccncc1)n1nnnc21	13	0	0	0	0	12
Cc1cc(C)c(C)c(S(=O)(=O)NCc2ccncc2)c1C	0	0	0	0	0	-
COCc1nnc(NC(=O)c2sc3ccccc3c2Cl)s1	5.0	0	0	0	0	0
COc1ccccc1-n1c(Cc2cccc3ccccc23)nnc1SCC(=O)O	0	-	-	-	-	-
Nc1ccc2nc(-c3ccccc3)sc2c1	4.7	0	0	0	0	0
O=C(O)CSc1cc(NS(=O)(=O)c2cccc([N+](=O)[O-])c2)c2ccccc2c1O	20	0	-	-	0	0
CCOC(=O)C(C)Sc1nnc(NC(=O)c2ccc3c(c2)OCO3)s1 (centres undefined)	5.1	0	0	0	0	0
CC(C(=O)Nc1ccccc1Br)c1ccc([N+](=O)[O-])cc1 (centres undefined)	0	0	0	0	0	-
CCOC(=O)/C(C#N)=C/c1ccc(N2CCN(C)CC2)cc1	0	0	0	0	0	-
CO[C@H]1CN(C)C(=O)c2ccc(NC(=O)NC(C)C)cc2OC[C@H](C)NC[C@H]1C	0	0	-	-	-	-
CCn1cc(/C=C(\NC(=O)c2ccccc2OC)C(=O)NCCN2CCOCC2)c2ccccc21	4.7	0	-	-	0	0
CCN(CC(=O)Nc1ccc(NC(C)=O)cc1)C(=O)c1cccc(S(=O)(=O)N2CCc3ccccc3C2)c1	0	0	0	0	0	-
N#Cc1c(/N=C/c2ccc(-c3ccc(C(=O)O)c(Cl)c3)o2)sc2c1CCCC2	7.0	0	0	0	0	0
CCc1nc(N)c(C#N)c(-c2cccnc2)c1C	4.7	0	0	0	0	0
CNc1oc(/C=C/c2ccccc2)nc1C#N	4.8	0	0	0	0	4.6
CN1c2ccsc2C(O)=C(C(=S)Nc2ccc(F)c(Cl)c2)S1(=O)=O	6.5	0	0	0	0	5.1
Cc1nc2ccccn2c(=O)c1NC(=O)c1ccco1	4.8	0	-	-	0	0
O=C(NCc1ccccc1)C(c1ccc(-c2ccccc2)cc1)N1CCN(C(=O)C2CCCO2)CC1 (centres undefined)	0	0	-	-	-	-
O=C(N=Nc1c(O)[nH]c2ccccc12)c1ccco1	6.8	0	0	0	0	5.0
SMILES	MsrA inh	TbMetRS inhib	proCasp7 act	proCasp3 act	MsrA act	MsrA conf
CN(Cc1ccccc1)C(=O)c1cnc(Cc2c[nH]c3ccccc23)c(I)c1	0	0	-	-	0	-
COc1cc(/C=N/NC(=O)c2ccc(CSc3nncn3C)cc2)cc(OC)c1O	5.0	0	0	0	0	0
C/C(=N\N=C(/N)SC1CC(=O)N(c2ccccc2)C1=O)c1cccs1 (centres undefined)	5.1	0	0	0	0	0
N/C(=N\N=C\c1ccco1)SC1CC(=O)N(c2ccc(C(=O)O)cc2)C1=O (centres undefined)	0	0	0	0	0	-
Cc1cc2c(cc1C)-n1nnnc1C(N(C)CCc1ccccc1)C(=O)N2 (centres undefined)	0	0	-	-	-	-
Cc1ccc(-c2n[nH]c(=S)n2/N=C/c2sccc2C)cc1	4.7	0	0	0	0	0
Cc1cc(C(=O)N/N=C/C=C/c2cccc([N+](=O)[O-])c2)n[nH]1	5.9	0	0	0	0	0
O=Cc1ccc(/C=C2\c3ccccc3C(=O)N2c2ccccc2)o1	0	-	-	-	-	-
Cc1cc(C(=O)N/N=C/C=C/c2ccccc2)n[nH]1	5.8	0	0	0	0	5.1
CC(=NNc1cc(C)c2ccccc2n1)c1ccccn1	0	-	-	-	-	-
O=C(Nc1cccc2ccccc12)OC[C@@H]1CSCCS(=O)(=O)N1	0	-	-	-	-	-
